Data on 2 compounds can be found in ChEMBL document CHEMBL4411330, “Effects of Systematic Shortening of Noncovalent C8 Side Chain on the Cytotoxicity and NF-κB Inhibitory Capacity of Pyrrolobenzodiazepines (PBDs)” (J Med Chem, 2019).

Activity calls are given as the source filed them. The rule behind the calls is not given here.

Data set [1] is described as follows: Cytotoxicity against human T cells assessed as cell death after 48 hrs by annexin V/propidium iodide-staining based flow cytometry. The settings on record: read-out: LC50. The essentials: (§1)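 Normal peripheral blood B or T cells from three donors were isolated by Histopaque density gradient and phenotyped for CD19/CD3/CD38/CD49d. They were used within 24 h in RPMI with 10% FBS, 1% glutamate and 1% pen/strep at 37 °C, 5% CO2. Cells at 1,000,000 cells/ml were exposed from 1 nM upward for 48 h, in triplicate. FITC-Annexin V/PI staining was read by flow cytometry, and LC50 was taken from the dose-response curves.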

For data set [2], the target named is T1, Transcription factor RelB (Homo sapiens) (UniProt Q01201).
T1 sequence (whole entry): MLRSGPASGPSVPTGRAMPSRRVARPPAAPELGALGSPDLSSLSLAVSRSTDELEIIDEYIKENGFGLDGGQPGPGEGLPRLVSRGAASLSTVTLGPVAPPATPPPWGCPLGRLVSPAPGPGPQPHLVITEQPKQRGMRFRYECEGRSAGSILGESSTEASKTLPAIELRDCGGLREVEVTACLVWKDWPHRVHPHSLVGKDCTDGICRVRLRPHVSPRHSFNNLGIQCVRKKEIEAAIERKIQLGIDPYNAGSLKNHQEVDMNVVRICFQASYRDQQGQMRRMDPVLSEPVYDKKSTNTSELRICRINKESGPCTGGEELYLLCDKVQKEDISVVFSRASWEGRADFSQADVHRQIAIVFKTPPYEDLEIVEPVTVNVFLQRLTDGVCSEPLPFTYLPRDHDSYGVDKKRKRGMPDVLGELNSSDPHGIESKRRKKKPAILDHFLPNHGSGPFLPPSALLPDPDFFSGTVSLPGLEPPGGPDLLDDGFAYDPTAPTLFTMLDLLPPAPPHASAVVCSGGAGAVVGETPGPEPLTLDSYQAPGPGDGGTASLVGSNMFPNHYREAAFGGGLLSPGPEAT
In words: Inhibition of NF-kappaB in human JJN-3 cells assessed as reduction in RelB DNA binding activity up to 30 nM after 4 hrs by ELISA. The data set is classed as cell-based.

Data set [3] in a line: Therapeutic index, ratio of LC50 for human T cells to LC50 for human primary CLL cells. The data set is classed as toxicity. Particulars: T cells versus primary CLL cells, read-out: TI.
Data set [4] concerns the target T2, Nuclear factor NF-kappa-B p100 subunit (Homo sapiens) (UniProt Q00653).
T2 sequence (whole entry): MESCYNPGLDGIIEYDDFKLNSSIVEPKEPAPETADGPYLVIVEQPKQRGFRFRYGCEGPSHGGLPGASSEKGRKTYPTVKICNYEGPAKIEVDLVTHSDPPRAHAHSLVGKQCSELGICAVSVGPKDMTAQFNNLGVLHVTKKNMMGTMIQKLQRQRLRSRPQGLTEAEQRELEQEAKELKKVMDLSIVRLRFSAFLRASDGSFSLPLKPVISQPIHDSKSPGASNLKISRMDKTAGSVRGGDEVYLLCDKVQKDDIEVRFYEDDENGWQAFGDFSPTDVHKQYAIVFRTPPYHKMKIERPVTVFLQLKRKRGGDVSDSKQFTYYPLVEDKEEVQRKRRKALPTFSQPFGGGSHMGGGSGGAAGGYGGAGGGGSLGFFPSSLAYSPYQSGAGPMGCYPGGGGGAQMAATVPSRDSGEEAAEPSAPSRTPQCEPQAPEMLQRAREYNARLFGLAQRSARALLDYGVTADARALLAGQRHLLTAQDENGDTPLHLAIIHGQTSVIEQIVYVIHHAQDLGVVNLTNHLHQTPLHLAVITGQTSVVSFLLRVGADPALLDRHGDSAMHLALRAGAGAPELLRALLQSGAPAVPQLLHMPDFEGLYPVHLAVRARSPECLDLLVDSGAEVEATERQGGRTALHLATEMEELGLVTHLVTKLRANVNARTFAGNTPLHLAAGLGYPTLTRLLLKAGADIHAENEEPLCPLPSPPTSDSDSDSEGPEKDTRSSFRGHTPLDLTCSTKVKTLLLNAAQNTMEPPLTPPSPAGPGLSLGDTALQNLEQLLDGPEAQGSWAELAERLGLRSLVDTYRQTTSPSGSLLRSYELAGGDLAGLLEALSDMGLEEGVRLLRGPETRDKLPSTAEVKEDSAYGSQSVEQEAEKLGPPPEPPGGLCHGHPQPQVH
In words: Inhibition of NF-kappaB in human JJN-3 cells assessed as reduction in p52 DNA binding activity up to 30 nM after 4 hrs by ELISA. The data set is classed as cell-based.

Data set [5] is described as follows: Cytotoxicity against human B cells assessed as cell death after 48 hrs by annexin V/propidium iodide-staining based flow cytometry. The settings on record: read-out: LC50. An outline of the steps: as §1
The subject of another data set is JJN-3. In words: Cytotoxicity against human JJN-3 cells assessed as cell death after 48 hrs by annexin V/propidium iodide-staining based flow cytometry. The data set is classed as functional. The settings on record: JJN-3, 48 h, read-out: LC50 (the source's name). An outline of the steps: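 JJN-3 cells were grown in DMEM with 20% FBS, 1% pen/strep and 1% pyruvate at 37 °C, 5% CO2. They were seeded at 1,000,000 cells/ml and exposed to compound from 1 nM upward for 48 h, in triplicate. Cell death was measured by Annexin V-FITC/propidium iodide flow cytometry, and LC50 was derived from sigmoidal dose-response curves.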
Background: In flow cytometry, cells or beads pass a laser one at a time.

A short description of data set [6]: Therapeutic index, ratio of LC50 for human B cells to LC50 for human primary CLL cells. Particulars: B cells versus primary CLL cells, read-out: TI. The data set is classed as toxicity.
Data set [7] addresses Transcription factor p65 (Homo sapiens) (UniProt Q04206). Put plainly: Inhibition of NF-kappaB in human JJN-3 cells assessed as reduction in p65 DNA binding activity up to 30 nM after 4 hrs by ELISA. The data set is classed as cell-based. In general terms: In an ELISA, binding on a coated surface is turned into a signal by an enzyme label.
Data set [8] is described as follows: Cytotoxicity against human primary CLL cells assessed as cell death after 48 hrs by annexin V/propidium iodide-staining based flow cytometry. Particulars: read-out: LC50 (the source's name). The data set is classed as functional. An outline of the steps: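 Primary patient CLL cells were isolated by Histopaque density gradient, phenotyped by flow cytometry and used within 24 h. Culture was RPMI with 10% FBS, 1% glutamate and 1% pen/strep, plus IL-4 5 ng/ml added with compound, at 37 °C, 5% CO2. Cells at 1,000,000 cells/ml were treated from 1 nM upward for 48 h, in triplicate. Annexin V-FITC/PI was read by flow cytometry, and LC50 came from sigmoidal dose-response fits.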

The target of data set [9] is T3, Nuclear factor NF-kappa-B p105 subunit (Homo sapiens) (UniProt P19838).
T3 sequence (whole entry): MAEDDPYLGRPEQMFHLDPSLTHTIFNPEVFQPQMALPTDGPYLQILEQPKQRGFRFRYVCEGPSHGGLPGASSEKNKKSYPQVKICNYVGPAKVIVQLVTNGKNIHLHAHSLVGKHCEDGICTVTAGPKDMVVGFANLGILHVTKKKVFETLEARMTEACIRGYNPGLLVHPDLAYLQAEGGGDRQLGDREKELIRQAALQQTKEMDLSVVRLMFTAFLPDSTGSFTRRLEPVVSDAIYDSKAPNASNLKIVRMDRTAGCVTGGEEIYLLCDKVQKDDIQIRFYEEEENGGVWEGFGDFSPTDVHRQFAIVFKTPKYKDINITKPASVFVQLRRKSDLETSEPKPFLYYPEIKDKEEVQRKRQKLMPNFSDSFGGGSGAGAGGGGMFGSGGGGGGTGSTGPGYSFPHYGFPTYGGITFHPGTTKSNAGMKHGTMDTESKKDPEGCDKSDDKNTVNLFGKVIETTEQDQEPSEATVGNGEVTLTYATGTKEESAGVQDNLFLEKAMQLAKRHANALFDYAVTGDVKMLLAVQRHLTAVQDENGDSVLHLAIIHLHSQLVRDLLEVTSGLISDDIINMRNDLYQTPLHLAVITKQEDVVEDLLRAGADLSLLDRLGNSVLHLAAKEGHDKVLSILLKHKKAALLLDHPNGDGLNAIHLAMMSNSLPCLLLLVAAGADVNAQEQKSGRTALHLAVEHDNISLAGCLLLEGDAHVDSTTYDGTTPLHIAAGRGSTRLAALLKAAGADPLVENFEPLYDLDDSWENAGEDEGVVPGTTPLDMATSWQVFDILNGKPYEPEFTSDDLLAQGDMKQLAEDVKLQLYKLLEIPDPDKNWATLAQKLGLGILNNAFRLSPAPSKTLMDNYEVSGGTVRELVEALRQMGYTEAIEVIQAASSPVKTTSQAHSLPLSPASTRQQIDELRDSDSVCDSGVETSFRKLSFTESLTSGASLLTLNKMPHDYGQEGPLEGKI
In words: Inhibition of NF-kappaB in human JJN-3 cells assessed as reduction in p50 DNA binding activity up to 30 nM after 4 hrs by ELISA. The data set is classed as cell-based.

Chain of Transcription factor p65 (Homo sapiens) (Q04206 whole entry): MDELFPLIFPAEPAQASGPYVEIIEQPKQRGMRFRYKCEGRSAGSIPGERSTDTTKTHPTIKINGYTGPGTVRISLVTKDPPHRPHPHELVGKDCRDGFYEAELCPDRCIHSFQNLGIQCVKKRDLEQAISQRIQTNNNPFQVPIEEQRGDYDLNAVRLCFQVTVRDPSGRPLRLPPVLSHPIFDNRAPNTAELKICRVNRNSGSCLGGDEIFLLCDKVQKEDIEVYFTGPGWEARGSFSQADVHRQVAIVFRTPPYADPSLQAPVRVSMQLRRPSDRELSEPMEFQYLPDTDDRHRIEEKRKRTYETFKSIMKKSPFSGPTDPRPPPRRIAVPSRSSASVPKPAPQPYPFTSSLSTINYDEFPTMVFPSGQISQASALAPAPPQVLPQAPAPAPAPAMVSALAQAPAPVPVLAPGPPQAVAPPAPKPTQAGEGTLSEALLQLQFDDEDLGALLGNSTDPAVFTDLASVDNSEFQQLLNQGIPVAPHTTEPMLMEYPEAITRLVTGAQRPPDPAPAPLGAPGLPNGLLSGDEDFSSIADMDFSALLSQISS

Turning to `CCOc1ccc(NC(=O)CCCOc2cc3c(cc2OC)C(=O)N2CCC[C@H]2C=N3)cc1`, the CC50 at 48 h in data set [1] is 3000 nM; in data set [5] it was 750 nM. Moreover, the inhibition result in data set [2], in data set [4] and in data set [7] was “inactive” in each case. Also, the selectivity ratio in [3] was 517; in [6], 129. Further, the CC50 in the data set with JJN-3 is 15.6 nM; in data set [8] it was 5.8 nM. Moreover, the inhibition entry in data set [9] is “Active”.

With `COC(=O)c1cc(NC(=O)c2cc3cc(NC(=O)CCCOc4cc5c(cc4OC)C(=O)N4CCC[C@H]4C=N5)ccc3o2)cn1C`, the CC50 at 48 h in [1] was 1700 nM; in data set [5] it was 930 nM. Also, the inhibition entry in data set [2] is “Active”. In addition, the selectivity ratio in data set [3] amounted to 227; in data set [6], 124. Besides, the inhibition result in [4] and in data set [9] was “inactive” throughout. For the same compound, the CC50 was found to be 30 nM in the data set on JJN-3 and 7.5 nM in [8].
